Assay results from ChEMBL document CHEMBL4038284, “Synthesis of novel quinoline-based 4,5-dihydro-1H-pyrazoles as potential anticancer, antifungal, antibacterial and antiprotozoal agents” (Eur J Med Chem, 2017).
Values after ≈ are worked out from the molar mass of the structure shown.

Key:
[1] = system: Klebsiella pneumoniae; experiment: Antibacterial activity against ESBL positive Klebsiella pneumoniae ATCC 700603 after 24 hrs by resazurin dye based microdilution assay; assay type: functional; settings: Klebsiella pneumoniae, 700603, 24 h
How it was run: (§1)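 MIC taken as the lowest concentration giving visible inhibition and/or by resazurin (1 mg/mL). Gentamicin was the control. Run in duplicate, repeated at least three times.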

[2] = system: Klebsiella pneumoniae; experiment: Antibacterial activity against carbapenemase positive Klebsiella pneumoniae BAA 1705 after 24 hrs by resazurin dye based microdilution assay; assay type: functional; settings: BAA 1705, 24 h; how it was run: as §1
[3] = system: Leishmania panamensis; experiment: Antileshmanial activity against EpiR/GFP fused Leishmania panamensis MHOM/CO/87/UA140 intracellular amastigotes infected in human […] cells after 72 hrs by flow cytometric method; assay type: functional, cell-based; settings: MHOM/CO/87/UA140, 72 h
How it was run: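 PMA-treated U-937 cells (3 × 10^5 cells/mL) infected with stationary-phase GFP L. panamensis promastigotes (15:1), 3 h at 34 °C, then washed. After 24 h, compounds added at 50, 12.5, 3.125 and 0.78 µg/mL for 72 h at 37 °C. EC50 by Probit; triplicate, two experiments.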

[4] = system: Candida albicans; experiment: Antifungal activity against Candida albicans ATCC 10231 incubated for 48 hrs under dark condition by broth microdilution method; assay type: functional; settings: ATCC 10231, 48 h
How it was run: (§2)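 CLSI M27-A3 broth microdilution in RPMI-1640, DMSO ≤1%, compounds at 250-0.98 µg/mL final. Inoculum 1-5 × 10^3 CFU/mL. Incubated 48 h at 30 °C in a moist dark chamber, read at OD405. MIC80 and MIC50 taken from % inhibition dose-response curves (mean ± SEM, triplicate). Amphotericin B was the positive control.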

[5] = system: Cryptococcus neoformans; experiment: Antifungal activity against Cryptococcus neoformans ATCC 32264 incubated for 48 hrs under dark condition by broth microdilution method; assay type: functional; settings: ATCC 32264, 48 h; how it was run: as §2
[6] = system: Candida albicans; experiment: Growth inhibition of Candida albicans ATCC 10231 at 250 ug/ml incubated for 48 hrs under dark condition by broth microdilution method relative to control; assay type: functional; settings: ATCC 10231, 48 h, read-out: GI
How it was run: (§3)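 CLSI M27-A3 broth microdilution in RPMI-1640, DMSO ≤1%. Inoculum 1-5 × 10^3 CFU/mL. Incubated 48 h at 30 °C, dark. % inhibition = 100 − (OD405 test − sterility control)/(OD405 growth control − sterility control), with growth and sterility control wells. Triplicate.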

[7] = system: Candida albicans; experiment: Growth inhibition of Candida albicans ATCC 10231 at 125 ug/ml incubated for 48 hrs under dark condition by broth microdilution method relative to control; assay type: functional; settings: ATCC 10231, 48 h, read-out: GI; how it was run: as §3
[8] = system: Candida albicans; experiment: Growth inhibition of Candida albicans ATCC 10231 at 62.5 ug/ml incubated for 48 hrs under dark condition by broth microdilution method relative to control; assay type: functional; settings: ATCC 10231, 48 h, read-out: GI; how it was run: as §3
[9] = system: Candida albicans; experiment: Growth inhibition of Candida albicans ATCC 10231 at 31.25 ug/ml incubated for 48 hrs under dark condition by broth microdilution method relative to control; assay type: functional; settings: ATCC 10231, 48 h, read-out: GI; how it was run: as §3
[10] = system: Candida albicans; experiment: Growth inhibition of Candida albicans ATCC 10231 at 15.62 ug/ml incubated for 48 hrs under dark condition by broth microdilution method relative to control; assay type: functional; settings: ATCC 10231, 48 h, read-out: GI; how it was run: as §3
[11] = system: Candida albicans; experiment: Growth inhibition of Candida albicans ATCC 10231 at 7.8 ug/ml incubated for 48 hrs under dark condition by broth microdilution method relative to control; assay type: functional; settings: ATCC 10231, 48 h, read-out: GI; how it was run: as §3
[12] = system: Candida albicans; experiment: Growth inhibition of Candida albicans ATCC 10231 at 3.4 ug/ml incubated for 48 hrs under dark condition by broth microdilution method relative to control; assay type: functional; settings: ATCC 10231, 48 h, read-out: GI
[13] = system: Cryptococcus neoformans; experiment: Growth inhibition of Cryptococcus neoformans ATCC 32264 at 250 ug/ml incubated for 48 hrs under dark condition by broth microdilution method relative to control; assay type: functional; settings: ATCC 32264, 48 h, read-out: GI; how it was run: as §3
[14] = system: Cryptococcus neoformans; experiment: Growth inhibition of Cryptococcus neoformans ATCC 32264 at 125 ug/ml incubated for 48 hrs under dark condition by broth microdilution method relative to control; assay type: functional; settings: ATCC 32264, 48 h, read-out: GI; how it was run: as §3
[15] = system: Cryptococcus neoformans; experiment: Growth inhibition of Cryptococcus neoformans ATCC 32264 at 62.5 ug/ml incubated for 48 hrs under dark condition by broth microdilution method relative to control; assay type: functional; settings: ATCC 32264, 48 h, read-out: GI; how it was run: as §3
[16] = system: Cryptococcus neoformans; experiment: Growth inhibition of Cryptococcus neoformans ATCC 32264 at 31.25 ug/ml incubated for 48 hrs under dark condition by broth microdilution method relative to control; assay type: functional; settings: ATCC 32264, 48 h, read-out: GI; how it was run: as §3
[17] = system: Cryptococcus neoformans; experiment: Growth inhibition of Cryptococcus neoformans ATCC 32264 at 15.62 ug/ml incubated for 48 hrs under dark condition by broth microdilution method relative to control; assay type: functional; settings: ATCC 32264, 48 h, read-out: GI; how it was run: as §3
[18] = system: Cryptococcus neoformans; experiment: Growth inhibition of Cryptococcus neoformans ATCC 32264 at 7.8 ug/ml incubated for 48 hrs under dark condition by broth microdilution method relative to control; assay type: functional; settings: ATCC 32264, 48 h, read-out: GI; how it was run: as §3
[19] = system: Cryptococcus neoformans; experiment: Growth inhibition of Cryptococcus neoformans ATCC 32264 at 3.4 ug/ml incubated for 48 hrs under dark condition by broth microdilution method relative to control; assay type: functional; settings: ATCC 32264, 48 h, read-out: GI
[20] = system: Staphylococcus aureus; experiment: Antibacterial activity against methicillin-sensitive Staphylococcus aureus ATCC 25923 after 24 hrs by resazurin dye based microdilution assay; assay type: functional; settings: ATCC 25923, 24 h; how it was run: as §1
[21] = system: Staphylococcus aureus; experiment: Antibacterial activity against methicillin-resistant Staphylococcus aureus ATCC 43300 after 24 hrs by resazurin dye based microdilution assay; assay type: functional; settings: ATCC 43300, 24 h
How it was run: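 Broth microdilution in Mueller Hinton broth, inoculum 5 × 10^5 – 8 × 10^5. Compound stocks diluted in MHB with 5% DMSO and 0.1% Tween 80. Incubation 24 h at 35-37 °C. MIC is the lowest concentration with visible growth inhibition and/or by resazurin (1 mg/mL) read-out. Gentamicin as control. Run in duplicate, replicated at least three times.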

[22] = system: Staphylococcus aureus; experiment: Antibacterial activity against vancomycin-intermediate Staphylococcus aureus after 24 hrs by resazurin dye based microdilution assay; assay type: functional; how it was run: as §1
[23] = system: Escherichia coli; experiment: Antibacterial activity against Escherichia coli ATCC 25922 after 24 hrs by resazurin dye based microdilution assay; assay type: functional; settings: ATCC 25922, 24 h; how it was run: as §1
[24] = system: Pseudomonas aeruginosa; experiment: Antibacterial activity against Pseudomonas aeruginosa ATCC 27853 after 24 hrs by resazurin dye based microdilution assay; assay type: functional; settings: ATCC 27853, 24 h; how it was run: as §1
[25] = system: Neisseria gonorrhoeae; experiment: Antibacterial activity against beta lactamase positive Neisseria gonorrhoeae ATCC 31426 by oxidase test; assay type: functional
How it was run: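 Agar dilution MIC on GC agar with 1% isovitalex containing increasing compound concentrations. Plates inoculated with about 1×10^4 CFU (5 µL). MIC is the lowest concentration that inhibited growth, with growth confirmed by oxidase test. Run in duplicate, repeated at least three times.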

[26] = system: Plasmodium falciparum; experiment: Antiplasmodial activity against chloroquine-sensitive Plasmodium falciparum 3D7 assessed as reduction in parasitic LDH activity after 48 hrs by Malstat reagent based […] method; assay type: functional; settings: 3D7, 48 h
How it was run: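 Unsynchronized P. falciparum 3D7 at 0.5% parasitemia and 1% hematocrit in RPMI with 3% Albumax II. Exposed to 100, 25, 6.25 and 1.56 µg/mL for 48 h at 37 °C under 90% N2/5% CO2/5% O2. After three freeze-thaw cycles, LDH measured with Malstat and NBT/PES, 1 h in the dark, read at 650 nm. IC50 by Probit; triplicate, ≥2 experiments.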

[27] = system: U-937; experiment: Cytotoxicity against human U937 cells after 72 hrs by MTT assay; assay type: cell-based; settings: u-937, 72 h
How it was run: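 Exponentially growing U-937 at 1 × 10^5 cells/mL in RPMI-1640 with 10% FBS were exposed to 200, 50, 12.5 and 3.125 µg/mL for 72 h at 37 °C, 5% CO2. MTT for 3 h, stopped with isopropanol/SDS, formazan read at 570 nm, blank-corrected. LC50 by Probit from % viability against untreated cells. Triplicate, at least two independent experiments.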

[28] = system: Trypanosoma cruzi; experiment: Antitrypanosomal activity against Trypanosoma cruzi Tulahuen intracellular amastigote harboring LacZ infected in human U937 cells after 72 hrs by CPRG/Nonidet reagent based spectrophotometric method; assay type: functional, cell-based; settings: U-937, 72 h
How it was run: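 U-937 cells at 2.5 × 10^5 cells/mL in RPMI-1640 with 10% serum and 0.1 µg/mL PMA were infected with β-galactosidase-transfected Tulahuen epimastigotes at 5 parasites per cell. Infected cells were exposed to 50, 12.5, 3.125 and 0.78 µg/mL for 72 h. CPRG (100 uM) and 0.1% Nonidet P-40 were added for 3 h, read at 570 nm. EC50 by Probit. Triplicate, at least two experiments; benznidazole as reference.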

Structure (SMILES) | MIC [1] | MIC [2] | EC50 [3] | MIC50 [4] | MIC80 [4] | MIC50 [5] | MIC80 [5] | inhibition of growth at 250 µg/mL [6] | inhibition of growth at 125 µg/mL [7] | inhibition of growth at 62.5 µg/mL [8] | inhibition of growth at 31.25 µg/mL [9] | inhibition of growth at 15.62 µg/mL [10] | inhibition of growth at 7.8 µg/mL [11] | inhibition of growth at 3.4 µg/mL [12] | inhibition of growth at 250 µg/mL [13] | inhibition of growth at 125 µg/mL [14] | inhibition of growth at 62.5 µg/mL [15] | inhibition of growth at 31.25 µg/mL [16] | inhibition of growth at 15.62 µg/mL [17] | inhibition of growth at 7.8 µg/mL [18] | further results
Cc1ccc(C2=NN(C=O)C(c3cccc(Nc4ccnc5cc(Cl)ccc45)c3)C2)cc1 (stereo not given) | > 1000 µg/mL | > 1000 µg/mL | 2.19 µg/mL (≈ 4.97 µM) | ≥ 250 µg/mL | ≥ 250 µg/mL | 125 µg/mL (≈ 283 µM) | ≥ 250 µg/mL | 48.4% | 28.5% | 24.3% | 23% | 22.6% | 13.7% | 12.7% | 76% | 50.7% | 44.5% | 44.4% | 43.6% | 31.1% | inhibition of growth at 3.4 µg/mL [19]: 24.8%; MIC [20]: > 1000 µg/mL; MIC [21]: > 1000 µg/mL; MIC [22]: > 1000 µg/mL; MIC [23]: > 1000 µg/mL; MIC [24]: > 1000 µg/mL; MIC [25]: > 1000 µg/mL; EC50 [26]: 16.2 µg/mL (≈ 36.7 µM); LC50 [27]: 1.3 µg/mL (≈ 2.95 µM); EC50 [28]: 0.96 µg/mL (≈ 2.18 µM)
COc1ccc(C2=NN(C(C)=O)C(c3cccc(Nc4ccnc5cc(Cl)ccc45)c3)C2)cc1 (stereo not given) | > 1000 µg/mL | > 1000 µg/mL | 2.98 µg/mL (≈ 6.33 µM) | ≥ 250 µg/mL | ≥ 250 µg/mL | 250 µg/mL (≈ 531 µM) | ≥ 250 µg/mL | 37.5% | 33.4% | 20.4% | 16.9% | 14.2% | 7.64% | 6.14% | 72.2% | 45% | 22.4% | 20.2% | 13.9% | 7.99% | inhibition of growth at 3.4 µg/mL [19]: 4.82%; MIC [20]: > 1000 µg/mL; MIC [21]: > 1000 µg/mL; MIC [22]: > 1000 µg/mL; MIC [23]: > 1000 µg/mL; MIC [24]: > 1000 µg/mL; MIC [25]: > 1000 µg/mL; EC50 [26]: 13.8 µg/mL (≈ 29.3 µM); LC50 [27]: 4.9 µg/mL (≈ 10.4 µM); EC50 [28]: 3.44 µg/mL (≈ 7.3 µM)
COc1cc(C2=NN(C=O)C(c3cccc(Nc4ccnc5cc(Cl)ccc45)c3)C2)cc(OC)c1OC (stereo not given) | > 1000 µg/mL | > 1000 µg/mL | 6.79 µg/mL (≈ 13.1 µM) | ≥ 250 µg/mL | ≥ 250 µg/mL | ≥ 250 µg/mL | ≥ 250 µg/mL | 43.9% | 26.7% | 23.7% | 19.7% | 19.6% | 5.72% | 5.34% | 0% | 0% | 0% | 0% | 0% | 0% | inhibition of growth at 3.4 µg/mL [19]: 0%; MIC [20]: > 1000 µg/mL; MIC [21]: > 1000 µg/mL; MIC [22]: > 1000 µg/mL; MIC [23]: > 1000 µg/mL; MIC [24]: > 1000 µg/mL; MIC [25]: > 1000 µg/mL; EC50 [26]: 24.3 µg/mL (≈ 47 µM); LC50 [27]: 17.4 µg/mL (≈ 33.7 µM); EC50 [28]: 7.22 µg/mL (≈ 14 µM)
